High-throughput results as filed in PubChem BioAssay.
CSC inhib = blocks cancer stem cells; cancer stem cell-like cells viability, luminescence; inhibition, % at 7.5 µM; 300,000 compounds, 1.1% hits; AID 2717; in the data active means inhibition above about 75%; tested in HMLE shEcad cells
CHOP inhibitor = CHOP inhibition in unfolded protein response. CHO-K1 CHOP-promoter luciferase, tunicamycin-induced, 15-18 h. inhibition, % at 10 µM. 220,000 compounds, 3.8% hits. AID 2732;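 active means compounds that reduced the stress-induced luciferase reporter signal by more than about 70% of percent inhibition, limit read from the data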;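 further: 0% = tunicamycin plus vehicle and 100% = wells without tunicamycin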
PREPL inh = inhibits the human prolyl oligopeptidase-like enzyme. recombinant PREPL, fluorescence polarization activity-based probe. inhibition, % at 5.96 µM. 320,000 compounds, 0.68% hits; in the data active means inhibition above about 43%;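 further: 0% = enzyme with DMSO and 100% = wells lacking enzyme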
Target sequence (Q4J6C6 whole entry, looked up): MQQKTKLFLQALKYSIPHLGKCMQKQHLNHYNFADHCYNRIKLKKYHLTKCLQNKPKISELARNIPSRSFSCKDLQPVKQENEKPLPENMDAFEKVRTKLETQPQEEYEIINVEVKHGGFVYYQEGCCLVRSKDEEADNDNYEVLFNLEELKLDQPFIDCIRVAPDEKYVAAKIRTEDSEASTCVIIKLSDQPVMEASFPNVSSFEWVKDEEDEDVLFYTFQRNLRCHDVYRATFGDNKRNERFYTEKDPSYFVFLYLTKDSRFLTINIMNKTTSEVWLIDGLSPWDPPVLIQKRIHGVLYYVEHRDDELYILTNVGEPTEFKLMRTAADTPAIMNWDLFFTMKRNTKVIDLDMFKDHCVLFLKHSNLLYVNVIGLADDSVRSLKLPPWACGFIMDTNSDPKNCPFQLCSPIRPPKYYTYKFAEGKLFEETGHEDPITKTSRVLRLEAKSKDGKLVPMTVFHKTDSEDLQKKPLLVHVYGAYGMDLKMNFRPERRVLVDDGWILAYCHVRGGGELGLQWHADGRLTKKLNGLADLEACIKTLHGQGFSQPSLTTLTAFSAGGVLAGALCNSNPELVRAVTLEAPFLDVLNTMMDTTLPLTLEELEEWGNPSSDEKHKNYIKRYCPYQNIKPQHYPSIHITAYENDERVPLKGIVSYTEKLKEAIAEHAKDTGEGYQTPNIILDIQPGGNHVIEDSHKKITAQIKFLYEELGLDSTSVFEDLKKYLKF
T cruzi inh = T. cruzi replication inhibition. T. cruzi beta-gal in NIH3T3, luminescence, 90 h. inhibition, % (concentration not given with the values). 300,000 compounds, 1.4% hits. AID 1885;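 active means mean inhibition across valid replicates above about 55%, limit read from the data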;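 further: signal also drops with host cell toxicity which is not excluded here; 0% = plate median of DMSO wells and 100% = zero luminescence signal; higher percent means less beta-gal luminescence so fewer parasites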
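System – NIH/3T3 host cells with β-galactosidase reporter T. cruzi · Doses – single 50 nL compound addition per well in DMSO · Reagent – 5000 T. cruzi trypomastigotes/well · Medium – Low-serum DMEM with 2% FBS · Timing – ≥90 h infection period, 3 h prior cell attachment · Evaluation – parasite load inhibition, % · Technique – GalScreen luminescence, 60 min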
Beta apoptosis = blocks beta cell apoptosis; protection from apoptosis, % (no concentration beside the values); 300,000 compounds, 0.8% hits; INS-1E cytokine-induced death, ATP luminescence, 48 h; percent of positive-control rescue, neutral wells zero;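 active means Every replicate reaches about 75%, or at least half do and their mean reaches it too, limit read from the data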;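 further: 0% = cytokine-treated negative control wells and 100% = positive control rescue; higher means more ATP so stronger rescue from cytokine killing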
NR3A LBD binder = modulates the human NR3A ligand-binding domain | AID 1259313 | NR3A LBD differential scanning fluorimetry, Tm shift; 0% = protein alone, 100% = glycine-bound protein | Tm shift relative to glycine control, % at 25 µM | 340,000 compounds, 2.5% hits;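 active means melting temperature shift of at least 10% of the positive control shift, at one fixed dose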
* = called active by the depositor; ! = not confirmed by another sample. Sampled rows, rich in hits. Any-hit rate of the full collection: about 6.7%.

How did O=C(O)C1Cc2[nH]cnc2C(c2ccccc2O)N1 (centres undefined) do in these assays?
CSC inhib: -11.4; CHOP inhibitor: 11.3; PREPL inh: 3.5; T cruzi inh: 4.1; Beta apoptosis: -11.3; NR3A LBD binder: -12.2

How did C/C(=N\NC(=O)c1nnn(-c2nonc2N)c1CN1CCc2ccccc21)c1ccccc1O do in these assays?
CSC inhib: 91.5*; PREPL inh: 11.4; T cruzi inh: 46.1; Beta apoptosis: 92.2*; NR3A LBD binder: 1.1

How did COc1ccc(NC(=O)C2CCN(S(=O)(=O)c3c(C)noc3/C=C/N(C)C)CC2)cc1 do in these assays?
CSC inhib: -9.6; PREPL inh: 6.2; T cruzi inh: 3.9; Beta apoptosis: 0.6; NR3A LBD binder: 3.3

How did CCOC(=O)CSc1c(-c2ccccc2)c2cc(Cl)ccc2[nH]c1=O do in these assays?
CSC inhib: 8.2; CHOP inhibitor: 90.7*; PREPL inh: 13.3; T cruzi inh: 5.1; Beta apoptosis: -6.5; NR3A LBD binder: -7.4

Results for COc1ccccc1/C=C/C=N/NC(=O)c1cc(-c2ccco2)[nH]n1 ?
CSC inhib: -7.9; CHOP inhibitor: 8.9; PREPL inh: 15.7; T cruzi inh: 10.9; Beta apoptosis: 2.3; NR3A LBD binder: 8.0

Results for COc1ccc(C(=O)Nc2ccc(S(=O)(=O)N3CCCC3)cc2)cc1 ?
CSC inhib: -7.4; CHOP inhibitor: 7.0; PREPL inh: 0.5; T cruzi inh: -2.1; Beta apoptosis: -3.6; NR3A LBD binder: 14.4*

What do the screens show for `N=c1c2c(ncn1Cc1ccco1)Oc1cc(O)ccc1C2c1ccccc1` (centres undefined)?
CSC inhib: 9.4; CHOP inhibitor: 30.2; PREPL inh: -7.8; T cruzi inh: 4.5; Beta apoptosis: 1.6; NR3A LBD binder: -4.9

What do the screens show for `CCN(CC(=O)Nc1ccc(NC(C)=O)cc1)C(=O)c1cc(-c2ccccc2)nn1-c1ccccc1`?
PREPL inh: -16.1; T cruzi inh: -2.1; Beta apoptosis: -8.1; NR3A LBD binder: -1.0

What do the screens show for `COc1cccc(CN2CCCC(C(=O)c3ccc4c(c3)OCO4)C2)c1OC` (centres undefined)?
CSC inhib: 10.4; CHOP inhibitor: 8.1; PREPL inh: 2.9; T cruzi inh: 36.2; Beta apoptosis: 1.4; NR3A LBD binder: -1.9

Results for Cc1ccc(/C=C/C(=O)c2cc(Br)ccc2OC(=O)c2ccco2)cc1 ?
CSC inhib: 93.3*; CHOP inhibitor: 21.0; PREPL inh: 19.0; T cruzi inh: -6.3; Beta apoptosis: 8.2; NR3A LBD binder: 2.4

Results for N#CC1=C(N)Nc2nc3ccccc3n2C1c1ccc(Cl)cc1 (centres undefined) ?
CSC inhib: 21.2; CHOP inhibitor: 89.9*; PREPL inh: -0.3; T cruzi inh: 17.1; NR3A LBD binder: 37.6*

Results for COc1cc(NC(=O)CN2C(=O)NC(C)(c3ccccc3)C2=O)c(C)cc1[N+](=O)[O-] (centres undefined) ?
CHOP inhibitor: 4.2; PREPL inh: -1.2; T cruzi inh: -0.2; Beta apoptosis: 2.7; NR3A LBD binder: -1.5

How did CC(C)C[C@@H](CN1CCCC1CN1C(=S)NC[C@@H]1Cc1ccc(O)cc1)N1C[C@H](Cc2ccc(O)cc2)N(CCc2ccccc2)C1=S (some centres undefined) do in these assays?
NR3A LBD binder: 23.9*

What do the screens show for `CS(=O)(=O)N(CC(=O)Nc1ccccc1Br)Cc1ccccc1`?
CSC inhib: 20.5; PREPL inh: -6.4; T cruzi inh: -6.1; Beta apoptosis: 41.7; NR3A LBD binder: -1.0

How did O=C(N1CCCCC1)N1CCN(C(c2ccccc2)c2ccccc2)CC1 do in these assays?
CSC inhib: -6.5; CHOP inhibitor: 82.7*; PREPL inh: 22.1; T cruzi inh: 13.5; Beta apoptosis: 3.7; NR3A LBD binder: -1.1

How did COc1ccc2[nH]c(=O)c(CNc3cccc(C)c3)cc2c1 do in these assays?
CSC inhib: 5.3; CHOP inhibitor: 72.9*; PREPL inh: 16.9; T cruzi inh: 21.8; Beta apoptosis: -3.6; NR3A LBD binder: -1.9

What do the screens show for `Cc1ccc(N2CC(C(=O)NCCC3=CCCCC3)CC2=O)cc1` (centres undefined)?
CSC inhib: -2.2; PREPL inh: 11.2; T cruzi inh: -7.3; Beta apoptosis: 2.7; NR3A LBD binder: 1.7

What do the screens show for `CS(=O)(=O)N(Cc1ccccc1)c1ccc(C(=O)Nc2ccccc2C(=O)O)cc1`?
CSC inhib: 1.4; PREPL inh: -1.4; T cruzi inh: -12.2; Beta apoptosis: -4.3; NR3A LBD binder: -5.2

What do the screens show for `Cc1ccc(C(=O)CNc2cccc(Cl)c2)cc1`?
CSC inhib: -10.1; CHOP inhibitor: -39.3; PREPL inh: 3.0; T cruzi inh: -6.5; Beta apoptosis: 0.0; NR3A LBD binder: 1.9

How did Cc1ccc(NC(=O)c2ccccc2NS(=O)(=O)c2ccc(Cl)s2)cc1S(=O)(=O)N1CCOCC1 do in these assays?
CHOP inhibitor: 15.5; PREPL inh: 9.3; T cruzi inh: 9.8; NR3A LBD binder: 24.3*

Results for COc1ccccc1/C=C/C(=O)/C=C/c1ccccc1O ?
CHOP inhibitor: 101.4*; NR3A LBD binder: 1.4

How did CC(C)C(C)(C#N)NC(=O)CSc1nc2scc(-c3ccc(F)cc3)c2c(=O)n1Cc1ccccc1 (centres undefined) do in these assays?
CHOP inhibitor: 23.0; PREPL inh: 20.9; T cruzi inh: 27.6; NR3A LBD binder: 0.6

What do the screens show for `Cc1cc(C)c(O)c(-c2cc(C(=O)Nc3ccc(S(=O)(=O)N4CCOCC4)cc3)[nH]n2)c1`?
CSC inhib: 87.5*; CHOP inhibitor: 85.2*; PREPL inh: 22.8; T cruzi inh: 2.4; NR3A LBD binder: 22.8*

What do the screens show for `Cc1sc2cc3c(c(C(=O)c4ccccc4)[n+]2c1C)-c1cccc2cccc-3c12`?
CSC inhib: 35.0; CHOP inhibitor: -19.3; PREPL inh: 25.1; T cruzi inh: 73.8*; Beta apoptosis: 99.5*; NR3A LBD binder: -3.6

Results for CCCCn1c(=N)n(CC(=O)C(C)(C)C)c2ccccc21 ?
CSC inhib: -5.1; CHOP inhibitor: 10.1; PREPL inh: 12.4; T cruzi inh: 62.0*; Beta apoptosis: 2.8; NR3A LBD binder: -0.9

Results for CC[N+](C)(C)CC/C=C1/c2ccccc2Sc2ccc(Cl)cc21 ?
CSC inhib: -8.2; CHOP inhibitor: 7.2; PREPL inh: 0.3; T cruzi inh: 16.1; Beta apoptosis: 3.9; NR3A LBD binder: 0.9

How did COc1ccc2cc3[n+](cc2c1OC)CCc1cc2c(cc1-3)OCO2 do in these assays?
CSC inhib: -4.4; CHOP inhibitor: -1.3; PREPL inh: 13.7; T cruzi inh: 51.7; Beta apoptosis: 79.4*!; NR3A LBD binder: -3.8

How did COc1ccccc1C1CCN(Cc2ccc3ccccc3c2)CC1 do in these assays?
CSC inhib: 17.6; PREPL inh: 11.7; T cruzi inh: 58.5*; Beta apoptosis: 13.2; NR3A LBD binder: 1.4

What do the screens show for `COc1ccc2c(C(=O)c3ccc(C)cc3)n(Cc3ccc(C(N)=O)cc3)[n+]([O-])c2c1`?
CSC inhib: -8.7; PREPL inh: -10.2; Beta apoptosis: -4.3; NR3A LBD binder: -0.6

What do the screens show for `COc1ccc(CCNC(=O)c2cc3c(=O)n4ccccc4nc3n(CCCN3CCOCC3)c2=N)cc1OC`?
CSC inhib: 4.6; PREPL inh: 19.3; T cruzi inh: 8.7; Beta apoptosis: 5.5; NR3A LBD binder: -0.1

What do the screens show for `Cc1ccc(S(=O)(=O)NCC(=O)OCc2nnc(-c3ccccc3)o2)cc1`?
CSC inhib: 6.4; PREPL inh: 6.2; T cruzi inh: -13.9; Beta apoptosis: -1.0; NR3A LBD binder: -1.7
